Published values collected from several papers.
Lines come from different studies, so protocols differ.
PI4KB: Phosphatidylinositol 4-kinase beta (PI4KB, Homo sapiens, UniProt Q9UBF8)
SPHK2: Sphingosine kinase 2 (SPHK2, Homo sapiens, UniProt Q9NRA0)
HDAC4: Histone deacetylase 4 (HDAC4, Homo sapiens, UniProt P56524)
cah: cah (Neisseria gonorrhoeae, UniProt Q50940)

`CCC(=O)N1CCC(C(=O)NCC(=O)N2CCN(c3nc(-c4cnc(N)nc4C(F)F)nc(N4CCOCC4)n3)CC2)CC1` gave a Kd of > 30000 nM (PI4KB; binding, competition with immobilised ligand).
For `N=C(N)N1CCC[C@H]1c1nc(-c2ccc(CCC3CCCCC3)c(C(F)(F)F)c2)no1`, the Ki was 90 nM (SPHK2; enzyme activity, inhibitor).
With `CCCN(CCCCOCCOCCOCCOCC(=O)N[C@H](C(=O)N1C[C@H](O)C[C@H]1C(=O)NCc1ccc(-c2scnc2C)cc1)C(C)(C)C)C[C@@H](C)NC(=O)c1ccc(-c2noc(C(F)(F)F)n2)cc1` the DC50 was 4 nM (HDAC4; protein level, degrader).
For `O=C(Nc1ccc(CN2CCOCC2)c(C(F)(F)F)c1)c1ccc(C#Cc2cccc3cnccc23)cn1`, the AC50 was 5500 nM (Oxidized purine nucleoside triphosphate hydrolase (NUDT1, Homo sapiens, UniProt P36639); enzyme activity, activator).
With `NS(=O)(=O)c1nnc(NC(=O)C2CCCC2)s1` the Ki was 14.1 nM (cah; enzyme activity, inhibitor).
With `COc1cc(C2Oc3cc([C@H]4Oc5cc(O)cc(O)c5C(=O)[C@@H]4O)ccc3OC2CO)ccc1O` (some centres unmarked) the Ki was 58400 nM (Cytochrome P450 2B1 (Cyp2b1, Rattus norvegicus, UniProt P00176); enzyme activity, inhibitor; rat, liver microsomes; 1 h).
For `Cc1cnc(-c2ccc(-c3ccc(NC(=O)Nc4c(F)cc(F)cc4F)cc3F)c3c2C(=O)NC3)[nH]1`, the Kd was 2.2 nM (Tyrosine-protein kinase Blk (BLK, Homo sapiens, UniProt P51451); binding, competition with immobilised ligand).
`CCCN(CCCCOCCOCCOCCOCCOCC(=O)N[C@H](C(=O)N1C[C@H](O)C[C@H]1C(=O)NCc1ccc(-c2scnc2C)cc1)C(C)(C)C)C[C@@H](C)NC(=O)c1ccc(-c2noc(C(F)(F)F)n2)cc1` has a DC50 of 4 nM (HDAC4; protein level, degrader).
`FC(F)(F)c1ccc(C(c2c[nH]c3ccccc23)c2c[nH]c3ccccc23)cc1` has a Kd of 3000 nM (Nuclear receptor subfamily 4immunitygroup A member 1 (NR4A1, Homo sapiens, UniProt P22736); binding, SPR).
With `Cc1nc(NC(=O)N2CCC[C@H]2C(N)=O)sc1-c1ccnc(C(C)(C)C(F)(F)F)c1` the Kd was 82 nM (PI4KB; binding, competition with immobilised ligand).
With `N[C@@H](CCC(=O)O)C(=O)O` the EC50 was 260000 nM (Metabotropic glutamate receptor 7 (Grm7, Rattus norvegicus, UniProt P35400); ion flux, agonist).
`CCCc1ccc(CCc2ccc(-c3noc([C@@H]4CCCN4C(=N)N)n3)cc2C(F)(F)F)cc1` gave a Ki of 132 nM (SPHK2; enzyme activity, inhibitor).
With `NC(=O)c1ccc[n+]([C@@H]2O[C@H](COP(=O)([O-])OP(=O)(O)OC[C@H]3O[C@@H](n4cnc5c(N)ncnc54)[C@H](O)[C@@H]3O)[C@@H](O)[C@H]2O)c1` the Kd was ≤ 2300 nM (Inosine-5'-monophosphate dehydrogenase (Cryptosporidium parvum, UniProt Q8T6T2); binding).
For `NS(=O)(=O)c1ccc(C(=O)CSCc2ccccc2)cc1`, the Kd was 16 nM (Carbonic anhydrase 4 (CA4, Homo sapiens, UniProt P22748); thermal stability, DSF; pH 7).
`Nc1ncnc2c1ncn2[C@@H]1O[C@H](COP(=O)(O)OP(=O)(O)OP(=O)(O)O)[C@@H](O)[C@H]1O` has an EC50 of ~900 nM (P2X purinoceptor 1 (P2RX1, Homo sapiens, UniProt P51575); ion current, agonist, two-electrode voltage clamp; oocytes).
`CCC(=O)N1CCC(C(=O)N(C)CC(=O)N2CCN(c3nc(-c4cnc(N)nc4C(F)F)nc(N4CCOCC4)n3)CC2)CC1` gave a Kd of > 30000 nM (PI4KB; binding, competition with immobilised ligand).
The Ki of `CCCC[C@H](NC(=O)[C@H](C)c1c(C)[nH]c2ccc(O)cc12)c1ncc(-c2cc3ccccc3nc2OC)[nH]1` is reported as 3940 nM (Alpha-1B adrenergic receptor (Adra1b, Rattus norvegicus, UniProt P15823); cell-free assay).
With `CC1CCC(C(=O)Nc2nnc(S(N)(=O)=O)s2)CC1` (centres unmarked) the Ki was 8.7 nM (cah; enzyme activity, inhibitor).
With `CC[C@H](NC(=O)[C@H](CS(=O)(=O)CC1CC1)N[C@@H](c1ccc(F)cc1)C(F)(F)F)C(=O)C(=O)NC1CC1` the Ki was 0.25 nM (Procathepsin L (CTSL, Homo sapiens, UniProt P07711); enzyme activity, inhibitor, fluorescence; with preincubation).
`Nc1nnc(S(N)(=O)=O)s1` has a Ki of 73.2 nM (cah; enzyme activity, inhibitor).
With `CCCN(CCCCOCCOCCOCC(=O)N[C@H](C(=O)N1C[C@H](O)C[C@H]1C(=O)NCc1ccc(-c2scnc2C)cc1)C(C)(C)C)C[C@@H](C)NC(=O)c1ccc(-c2noc(C(F)(F)F)n2)cc1` the DC50 was 3 nM (HDAC4; protein level, degrader).
For `CCOC(=O)[C@](CC)(CCCS(=O)(=O)CCOCCOCCNC(=O)OC(C)(C)C)NC(=O)c1ccc(C2CC2)c(Cc2ccc(F)cc2)n1`, the EC50 was 33 nM (Cannabinoid receptor 2 (Cnr2, Mus musculus, UniProt P47936); cAMP, agonist).
`NS(=O)(=O)c1nnc(NC(=O)C2CC2)s1` has a Ki of 15.2 nM (cah; enzyme activity, inhibitor).
